Test [1] addresses T1, Interstitial collagenase (Homo sapiens, UniProt P03956).
T1 sequence (P03956 whole entry): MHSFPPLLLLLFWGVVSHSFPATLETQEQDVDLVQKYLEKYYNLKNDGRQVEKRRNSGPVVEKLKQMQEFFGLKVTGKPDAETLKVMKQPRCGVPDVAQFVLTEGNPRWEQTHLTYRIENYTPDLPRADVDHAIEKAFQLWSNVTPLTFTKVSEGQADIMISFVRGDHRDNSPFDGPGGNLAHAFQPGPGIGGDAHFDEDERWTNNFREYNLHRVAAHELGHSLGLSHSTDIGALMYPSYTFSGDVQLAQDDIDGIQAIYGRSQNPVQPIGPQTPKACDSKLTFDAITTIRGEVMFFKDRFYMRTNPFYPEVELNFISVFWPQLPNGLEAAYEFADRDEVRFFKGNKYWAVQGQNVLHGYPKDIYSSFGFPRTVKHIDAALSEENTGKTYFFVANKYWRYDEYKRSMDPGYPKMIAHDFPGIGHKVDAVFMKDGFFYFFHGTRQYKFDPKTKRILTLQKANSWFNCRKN
Kind of test: Inhibition of recombinant human activated-MMP1 using Mca-Lys-Pro-Leu-Gly-Leu-Dap(Dnp)-Ala-Arg-NH2 as fluorogenic substrate incubated for 4 hrs followed by substrate addition measured every 10 secs for 20 mins by fluorometric assay. The essentials:
(§1)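 Recombinant human MMPs. Pro-forms activated with APMA: MMP-2 2 mM 1 h, MMP-9 1 mM 1 h, MMP-1 2 mM 2 h, MMP-13 1 mM 35 min, all 37 °C. MMP-3 activated with trypsin 4.4 µg/mL 30 min, then soybean trypsin inhibitor. Final enzyme 0.5 (MMP-2), 1.3 (MMP-9), 1.0 (MMP-14cd), 2.0 (MMP-1), 0.66 (MMP-13), 5 nM (MMP-3). Preincubated with inhibitor 4 h at 25 °C in Tris 50 mM pH 7.5, NaCl 150 mM, CaCl2 10 mM, Brij 35 0.05%, DMSO 1%. Substrate 2 µM final; fluorescence (ex 325/em 395 nm) every 10 s for 20 min. IC50 from vi/vo = 1/(1+[I]/IC50).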

For test [2], the target named is Stromelysin-1 (Homo sapiens, UniProt P08254). In words: Inhibition of recombinant human activated-MMP3 using Mca-Lys-Pro-Leu-Gly-Leu-Dap(Dnp)-Ala-Arg-NH2 as fluorogenic substrate incubated for 4 hrs followed by substrate addition measured every 10 secs for 20 mins by fluorometric assay. The essentials: as §1
Test [3] deals with T2, Matrix metalloproteinase-9 (Homo sapiens, UniProt P14780). Kind of test: Inhibition of recombinant human activated-MMP9 using Mca-Lys-Pro-Leu-Gly-Leu-Dap(Dnp)-Ala-Arg-NH2 as fluorogenic substrate incubated for 4 hrs followed by substrate addition measured every 10 secs for 20 mins by fluorometric assay. The essentials: as §1
The target of test [4] is Matrix metalloproteinase-14 (Homo sapiens, UniProt P50281). Kind of test: Inhibition of recombinant human catalytic domain MMP14 using Mca-Lys-Pro-Leu-Gly-Leu-Dap(Dnp)-Ala-Arg-NH2 as fluorogenic substrate incubated for 4 hrs followed by substrate addition measured every 10 secs for 20 mins by fluorometric assay. The essentials:
as §1

For test [5], the target named is T3, 72 kDa type IV collagenase (Homo sapiens, UniProt P08253). In words: Inhibition of recombinant human activated-MMP2 using Mca-Lys-Pro-Leu-Gly-Leu-Dap(Dnp)-Ala-Arg-NH2 as fluorogenic substrate incubated for 4 hrs followed by substrate addition measured every 10 secs for 20 mins by fluorometric assay. An outline of the steps: as §1
Target sequence in this assay (P08253 whole entry): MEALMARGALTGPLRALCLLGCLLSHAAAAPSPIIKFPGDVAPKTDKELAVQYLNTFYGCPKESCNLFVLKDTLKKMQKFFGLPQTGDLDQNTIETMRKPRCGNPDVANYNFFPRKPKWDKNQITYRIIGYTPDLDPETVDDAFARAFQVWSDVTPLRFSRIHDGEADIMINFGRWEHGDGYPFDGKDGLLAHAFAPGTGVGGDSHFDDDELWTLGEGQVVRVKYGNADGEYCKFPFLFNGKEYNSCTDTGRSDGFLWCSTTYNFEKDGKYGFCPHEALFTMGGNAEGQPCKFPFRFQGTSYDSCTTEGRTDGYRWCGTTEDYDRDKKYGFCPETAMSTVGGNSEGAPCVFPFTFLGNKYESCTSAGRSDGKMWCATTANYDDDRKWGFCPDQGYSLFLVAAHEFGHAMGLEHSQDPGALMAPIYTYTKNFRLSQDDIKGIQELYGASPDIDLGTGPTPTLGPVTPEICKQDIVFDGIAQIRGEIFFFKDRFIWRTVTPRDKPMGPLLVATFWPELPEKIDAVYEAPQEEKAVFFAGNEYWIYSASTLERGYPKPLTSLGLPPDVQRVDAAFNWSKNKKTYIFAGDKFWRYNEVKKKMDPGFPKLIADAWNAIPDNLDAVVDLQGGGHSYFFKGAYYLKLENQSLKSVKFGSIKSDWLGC
In test [6] the test system is U-87 MG. Kind of test: Antiinvasive activity in human U87MG cells after 24 hrs by Transwell matrigel assay. It is filed as functional, U-87MG ATCC.
Test [7] concerns the target Collagenase 3 (Homo sapiens, UniProt P45452). Kind of test: Inhibition of recombinant human activated-MMP13 using Mca-Lys-Pro-Leu-Gly-Leu-Dap(Dnp)-Ala-Arg-NH2 as fluorogenic substrate incubated for 4 hrs followed by substrate addition measured every 10 secs for 20 mins by fluorometric assay. An outline of the steps: as §1
Test [8] deals with HUVEC. Kind of test: Inhibition of cell migration in human HUVEC at 0.001 to 10 uM after 6 hrs using modified Boyden chambers. It is filed as functional, cell-based. The essentials:
(§2)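 Modified Boyden chamber. HUVEC (5x10^4), PBS-washed, in serum-free medium with or without inhibitor in upper compartment; 10% FBS or serum-free medium below. 8 µm polycarbonate filters coated with collagen 50 µg/mL (migration, 6 h) or matrigel 1 mg/mL (invasion, overnight). Cells on lower surface ethanol-fixed, stained, counted blind in eight fields. Three experiments in duplicate; one-way ANOVA.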

Test [9] has as its system HUVEC. Kind of test: Inhibition of FBS-induced capillary-like network organization in human HUVEC at 0.001 to 10 uM after 6 hrs by matrigel assay. It is filed as functional, cell-based. The essentials: (§3)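 Matrigel (10 mg/mL) polymerized 1 h at 37 °C. HUVEC (50x10^4/well) in complete medium with 10% FBS, with or without inhibitor at various concentrations, layered on top. After 6 h, capillary-like organization imaged by inverted microscope; mesh number counted as tubulogenic efficiency.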

Test [10] relates to HUVEC. Kind of test: Inhibition of FBS-induced network efficiency of human HUVEC assessed as reduction of number of meshes at 0.001 to 10 uM after 6 hrs by matrigel assay. It is filed as functional, cell-based. An outline of the steps:
as §3

Test [11] concerns HUVEC. In words: Inhibition of PMA-stimulated MMP2 mRNA expression in human HUVEC after 24 hrs by QT-PCR analysis. It is filed as functional, cell-based. The essentials: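 HUVEC starved, PMA pre-treated (30 nM, 3 h), then exposed to inhibitor for 24 h before RNA extraction. Real-time PCR with SYBR Green, 45 cycles (95 °C 10 s, 60 °C 15 s, 72 °C 15 s), with melting-curve check.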

The test system of test [12] is HUVEC. Kind of test: Inhibition of PMA-stimulated MMP2 protein expression in human HUVEC after 24 hrs by Western blot analysis relative to control. It is filed as functional. An outline of the steps: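 HUVEC (2x10^6) seeded, attached one day, starved 6 h in serum-free medium with 2% BSA. Pre-treated 3 h with 30 nM PMA, then exposed to inhibitor (10 µM) or DMSO vehicle for 24 h. Conditioned media and cell proteins collected. Equal protein on 10% SDS-PAGE, PVDF blot, milk block, anti-MMP-2, MMP-9 and β-actin antibodies, HRP/ECL detection.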

For test [13], the target named is T3, 72 kDa type IV collagenase. In words: Inhibition of MMP2 gelatinase activity in human HUVEC at 0.001 to 10 uM by gel zymography. An outline of the steps: (§4)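 Gelatin zymography on 10% polyacrylamide gels with 0.1% gelatin and SDS, samples unheated. Gels renatured 30 min at room temperature. Either untreated-HUVEC conditioned medium run and gel lane slices developed overnight at 37 °C in developing buffer containing inhibitor, or medium from inhibitor-treated HUVEC developed overnight without inhibitor. Coomassie stained; bands quantified by densitometry.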
Target sequence in this assay (P08253 110-660 limits assumed): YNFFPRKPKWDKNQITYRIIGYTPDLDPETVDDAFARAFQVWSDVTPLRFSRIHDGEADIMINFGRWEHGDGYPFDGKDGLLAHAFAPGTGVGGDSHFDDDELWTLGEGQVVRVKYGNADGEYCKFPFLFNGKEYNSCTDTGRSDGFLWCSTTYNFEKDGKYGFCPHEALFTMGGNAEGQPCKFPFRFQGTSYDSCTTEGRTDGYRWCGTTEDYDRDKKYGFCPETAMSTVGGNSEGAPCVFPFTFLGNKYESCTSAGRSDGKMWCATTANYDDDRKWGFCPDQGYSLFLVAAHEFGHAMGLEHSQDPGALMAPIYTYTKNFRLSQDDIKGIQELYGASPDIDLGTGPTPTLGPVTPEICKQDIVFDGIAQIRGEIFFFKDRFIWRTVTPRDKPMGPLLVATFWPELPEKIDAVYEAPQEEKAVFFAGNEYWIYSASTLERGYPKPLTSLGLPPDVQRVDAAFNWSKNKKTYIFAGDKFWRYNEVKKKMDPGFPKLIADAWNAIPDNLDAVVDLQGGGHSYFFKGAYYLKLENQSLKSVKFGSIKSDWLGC

Test [14] deals with T2, Matrix metalloproteinase-9. Kind of test: Inhibition of MMP9 gelatinase activity in human HUVEC at 0.001 to 10 uM by gel zymography. The essentials: as §4
Test [15] concerns HUVEC. Kind of test: Inhibition of FBS-induced cell invasion in human HUVEC at 0.001 to10 uM after overnight incubation using modified Boyden chambers. It is filed as functional, cell-based. An outline of the steps: as §2
For test [16], the system named is HUVEC. In words: Inhibition of FBS-induced cell invasion in human HUVEC after overnight incubation using modified Boyden chambers. It is filed as functional, cell-based. The essentials:
as §2

The target of test [17] is T3, 72 kDa type IV collagenase. Kind of test: Inhibition of MMP2 gelatinase activity in human HUVEC by gel zymography. An outline of the steps: as §4
Target sequence in this assay (P08253 110-660 limits assumed): as above
In test [18] the target is T2, Matrix metalloproteinase-9. In words: Inhibition of MMP9 gelatinase activity in human HUVEC by gel zymography. An outline of the steps: as §4
The target of test [19] is T3, 72 kDa type IV collagenase. In words: Inhibition of MMP2 gelatinase activity in human HUVEC at 0.1 uM by gel zymography. An outline of the steps: as §4
Target sequence in this assay (P08253 110-660 limits assumed): as above
Test [20] has as its target T2, Matrix metalloproteinase-9. The conditions noted are these: HUVEC, 0.1 uM.

Active and inactive are the calls of the source. The calls are words filed in the database; no cut-off is given here.

Stromelysin-1, sequence (P08254 whole entry): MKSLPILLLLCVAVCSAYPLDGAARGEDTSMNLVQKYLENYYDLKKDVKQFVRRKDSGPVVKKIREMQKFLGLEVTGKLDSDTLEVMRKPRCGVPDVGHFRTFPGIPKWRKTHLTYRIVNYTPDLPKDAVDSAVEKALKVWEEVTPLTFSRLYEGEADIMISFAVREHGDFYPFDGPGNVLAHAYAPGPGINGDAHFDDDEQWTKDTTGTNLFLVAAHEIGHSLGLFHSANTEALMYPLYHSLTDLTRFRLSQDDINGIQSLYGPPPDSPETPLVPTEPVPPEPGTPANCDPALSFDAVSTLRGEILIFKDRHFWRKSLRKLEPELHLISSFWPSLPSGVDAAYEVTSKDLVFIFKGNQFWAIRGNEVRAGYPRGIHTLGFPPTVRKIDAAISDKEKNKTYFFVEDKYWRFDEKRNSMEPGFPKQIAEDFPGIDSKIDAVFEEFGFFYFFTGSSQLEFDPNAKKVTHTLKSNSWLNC
T2 sequence (P14780 whole entry, the tested form may be a part): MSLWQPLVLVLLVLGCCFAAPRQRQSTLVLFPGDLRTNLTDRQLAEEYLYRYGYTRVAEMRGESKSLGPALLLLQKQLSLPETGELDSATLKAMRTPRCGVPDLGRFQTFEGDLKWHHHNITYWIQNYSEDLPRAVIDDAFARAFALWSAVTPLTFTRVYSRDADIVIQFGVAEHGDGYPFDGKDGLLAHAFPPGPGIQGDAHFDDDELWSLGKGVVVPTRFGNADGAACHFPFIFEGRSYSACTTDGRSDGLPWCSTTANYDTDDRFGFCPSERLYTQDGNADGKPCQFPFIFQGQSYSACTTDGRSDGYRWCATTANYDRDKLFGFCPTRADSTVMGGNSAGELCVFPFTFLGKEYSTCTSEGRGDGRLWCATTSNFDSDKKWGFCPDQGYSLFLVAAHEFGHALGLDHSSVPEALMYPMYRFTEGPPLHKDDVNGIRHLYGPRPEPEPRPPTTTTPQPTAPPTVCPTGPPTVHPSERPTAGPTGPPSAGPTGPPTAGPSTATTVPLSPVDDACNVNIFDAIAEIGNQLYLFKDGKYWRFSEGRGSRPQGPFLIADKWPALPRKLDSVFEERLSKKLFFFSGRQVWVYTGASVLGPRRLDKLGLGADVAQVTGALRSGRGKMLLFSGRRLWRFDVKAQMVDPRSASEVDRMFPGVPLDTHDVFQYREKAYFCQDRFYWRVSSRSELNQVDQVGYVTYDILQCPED

Take `COc1ccc(-c2ccc(S(=O)(=O)N(OC(C)C)[C@H](CCNC(=O)Cc3ccccc3)C(=O)NO)cc2)cc1`: the IC50 in test [1] was 1400 nM; in test [2] it was 36 nM; in test [3], 2.9 nM; in [4] it was 25 nM.
As for `CC(C)ON([C@H](CCNC(=O)c1ccccc1)C(=O)NO)S(=O)(=O)c1ccc(-c2ccccc2)cc1`, the IC50 in test [1] was found to be 780 nM; in [5] it was 1.5 nM; in [2] it was 450 nM; in test [3] it was 9 nM.
Take `CC(=O)NCC[C@H](C(=O)NO)N(OC(C)C)S(=O)(=O)c1ccc(-c2ccccc2)cc1`: the figures for the IC50 in [1], in [2] and in test [3] were 280 nM, 47 nM and 6.5 nM, respectively.
For the compound `CC(C)ON([C@@H](C(=O)NO)C(C)C)S(=O)(=O)c1ccc(-c2ccccc2)cc1`, the Activity in [6] is reported as 48%.
Consider `CC(=O)NCC[C@H](C(=O)NO)N(OC(C)C)S(=O)(=O)c1ccccc1`, for which the IC50 was determined as 26000 nM in [1]; 590 nM in test [5]; 3900 nM in test [3]; 1800 nM in [7]; 5500 nM in test [4]. The inhibition entry in test [8], in test [9], in test [10], in test [11], in test [13] and in test [14] was “inactive” each time. The inhibition result in [15] is “inactive”. The “fold change (FC)” value in test [12] was determined as 0.9.
Take `CC(C)ON([C@H](CCNS(C)(=O)=O)C(=O)NO)S(=O)(=O)c1ccc(-c2ccccc2)cc1`: the IC50 in test [1] is 320 nM; in test [5], 1 nM; in [2], 71 nM; in test [3] it was 8.6 nM.
As for `COc1ccc(-c2ccc(S(=O)(=O)N(OC(C)C)[C@H](CCNC(C)=O)C(=O)NO)cc2)cc1`, the IC50 in test [1] worked out at 660 nM; in [2], 20 nM; in test [3] it was 2 nM; in test [4], 23 nM. Also, the inhibition entry in test [8], in [9], in test [10], in test [19] and in [20] was “Active” throughout. Further, the inhibition entry in [16], in test [17] and in test [18] was “Dose-dependent effect” in each case.
Turning to `CC(C)ON([C@H](CCNC(=O)Cc1ccccc1)C(=O)NO)S(=O)(=O)c1ccc(-c2ccccc2)cc1`, the IC50 in [1] came out at 1300 nM; in test [5] it was 1.4 nM; in test [2], 120 nM; in test [3] it was 6.4 nM.

(Values after ChEMBL document CHEMBL3616369, “N-O-Isopropyl Sulfonamido-Based Hydroxamates as Matrix Metalloproteinase Inhibitors: Hit Selection and in Vivo Antiangiogenic Activity” (J Med Chem, 2015).)
